Data published in paper PMC8908367 (ACS Omega, 2022).

Columns and labels:
[1] = system: T. cruzi CA-I/72 amastigotes; format: cell-based, Trypanosoma cruzi
How it was run: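 Test compound in DMSO acoustically spotted into 384-well plates. C2C12 mouse […] (500/well) and CA-I/72 T. cruzi (7500/well; strain kept by weekly C2C12 coculture passage) added together, 72 h at 37 °C, 5% CO2. Fixed in 4% paraformaldehyde/PBS, DAPI 5 μg/mL 1 h, imaged at 10×. Automated host and parasite nuclei counts fitted to CC50 and EC50 curves; SI = CC50/EC50.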

[2] = Host cell toxicity in the high-content imaging assay; format: cell-based; conditions: mouse
[3] = system: trypanothione reductase; conditions: cited from earlier work
[4] = system: T. cruzi intracellular parasite; conditions: cited from earlier work

SMILES | SI (Selectivity Index = CC50/EC50) ([1]; CC50 C2C12 / EC50 T. cruzi CA-I/72) | EC50 ([1]; Trypanosoma cruzi, C2C12, 72 h, read-out: EC50, inhibition of T. cruzi amastigote replication) [µM] | CC50 at 72 h [2] [µM] | inhibition of trypanothione reductase [3] | activity against the intracellular parasite in vitro [4]
O=C(Cn1ccnc1[N+](=O)[O-])NCc1ccccc1 [Benznidazole] | >22 | 2.2 ± 0.0013 | > 50 | – | –
C=C1C(=O)[C@H]2O[C@]23C[C@H]2CC(C)(C)[C@H](O)[C@H]2[C@]13C [hypnophilin] | – | – | – | potent inhibitor | showed activity
